Data taken from ChEMBL document CHEMBL4834403, “Design and Synthesis of Novel Epigenetic Inhibitors Targeting Histone Deacetylases, DNA Methyltransferase 1, and Lysine Methyltransferase G9a with In Vivo Efficacy in Multiple Myeloma” (J Med Chem, 2021).

Experiments:
[1] = Permeability of the compound in PBS/EtOH buffer (70:30) incubated for 18 hrs by UV plate reader based PAMPA assay; format: ADME; details: read-out: permeability
Histone deacetylase 1 = Histone deacetylase 1 (Homo sapiens, UniProt Q13547); experiment: Inhibition of full length human C-terminal His-tagged/C-terminal Flag-tagged HDAC1 using fluorogenic acetylated peptide as substrate incubated for 30 mins by fluorescence plate reader assay
MM1.S = experiment: Antiproliferative activity against human MM1.S cells assessed as inhibition of cell proliferation measured up to 72 hrs by CellTiter96 Aqueous one reagent based assay; format: functional
THLE-2 = experiment: Cytotoxicity against human THLE-2 cells assessed as decrease in cell viability measured after 72 hrs by Vialight-plus cell proliferation assay; format: cell-based; details: thle-2, 72 h
Outline: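 Human THLE-2 cells exposed to compound for 72 h. Cytotoxicity reported as LC50 and pLC50, averaged from at least two independent experiments on different days.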

[2] = target: DNA (cytosine-5)-methyltransferase 1 (Homo sapiens, UniProt P26358); experiment: Inhibition of human DNMT1 enzyme using polydeoxy-inosine polydeoxy-cytosine DNA as substrate incubated for 15 mins in presence of SAM by TR-FRET assay
[3] = target: T1, Histone-lysine N-methyltransferase EHMT2 (Homo sapiens, UniProt Q96KQ7); experiment: Inhibition of human G9a enzyme using histone monomethyl-H3K9 peptide as substrate incubated for 1 hr in presence of SAM by TR-FRET assay
T1 sequence (Q96KQ7 whole entry): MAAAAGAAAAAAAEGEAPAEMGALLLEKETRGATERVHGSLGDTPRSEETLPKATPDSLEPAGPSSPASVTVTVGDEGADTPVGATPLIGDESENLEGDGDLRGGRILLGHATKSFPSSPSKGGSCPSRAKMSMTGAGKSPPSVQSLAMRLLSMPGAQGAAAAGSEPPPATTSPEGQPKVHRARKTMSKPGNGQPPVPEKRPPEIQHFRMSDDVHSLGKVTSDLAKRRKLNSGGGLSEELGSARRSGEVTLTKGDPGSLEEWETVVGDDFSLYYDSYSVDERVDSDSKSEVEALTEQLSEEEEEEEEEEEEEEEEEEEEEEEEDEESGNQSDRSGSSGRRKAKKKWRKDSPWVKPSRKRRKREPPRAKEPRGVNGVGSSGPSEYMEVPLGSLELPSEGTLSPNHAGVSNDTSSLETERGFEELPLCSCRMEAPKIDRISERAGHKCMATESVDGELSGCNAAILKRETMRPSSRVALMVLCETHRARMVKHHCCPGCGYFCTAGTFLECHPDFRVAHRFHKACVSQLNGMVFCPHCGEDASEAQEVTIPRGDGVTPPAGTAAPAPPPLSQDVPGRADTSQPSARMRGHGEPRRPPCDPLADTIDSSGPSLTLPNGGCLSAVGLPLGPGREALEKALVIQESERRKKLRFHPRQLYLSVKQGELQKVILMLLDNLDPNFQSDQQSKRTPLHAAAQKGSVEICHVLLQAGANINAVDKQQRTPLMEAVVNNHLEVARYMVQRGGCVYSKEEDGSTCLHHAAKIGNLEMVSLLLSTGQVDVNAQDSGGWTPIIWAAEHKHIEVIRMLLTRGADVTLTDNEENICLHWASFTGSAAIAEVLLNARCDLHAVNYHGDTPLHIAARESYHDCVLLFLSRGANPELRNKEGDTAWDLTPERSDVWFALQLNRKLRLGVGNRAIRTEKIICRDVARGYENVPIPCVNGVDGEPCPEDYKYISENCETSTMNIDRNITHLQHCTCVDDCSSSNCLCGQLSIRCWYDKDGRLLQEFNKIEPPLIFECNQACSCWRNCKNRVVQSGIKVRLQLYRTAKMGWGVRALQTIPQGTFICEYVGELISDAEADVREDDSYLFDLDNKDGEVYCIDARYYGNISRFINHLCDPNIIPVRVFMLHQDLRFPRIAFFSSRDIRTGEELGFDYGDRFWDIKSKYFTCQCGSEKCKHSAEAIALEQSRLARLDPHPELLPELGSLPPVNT

[4] = target: T2, Protein deacetylase HDAC6 (Homo sapiens, UniProt Q9UBN7); experiment: Inhibition of full length human N-terminal GST-tagged HDAC6 using fluorogenic acetylated peptide as substrate incubated for 30 mins by fluorescence plate reader assay
T2 sequence (Q9UBN7 whole entry): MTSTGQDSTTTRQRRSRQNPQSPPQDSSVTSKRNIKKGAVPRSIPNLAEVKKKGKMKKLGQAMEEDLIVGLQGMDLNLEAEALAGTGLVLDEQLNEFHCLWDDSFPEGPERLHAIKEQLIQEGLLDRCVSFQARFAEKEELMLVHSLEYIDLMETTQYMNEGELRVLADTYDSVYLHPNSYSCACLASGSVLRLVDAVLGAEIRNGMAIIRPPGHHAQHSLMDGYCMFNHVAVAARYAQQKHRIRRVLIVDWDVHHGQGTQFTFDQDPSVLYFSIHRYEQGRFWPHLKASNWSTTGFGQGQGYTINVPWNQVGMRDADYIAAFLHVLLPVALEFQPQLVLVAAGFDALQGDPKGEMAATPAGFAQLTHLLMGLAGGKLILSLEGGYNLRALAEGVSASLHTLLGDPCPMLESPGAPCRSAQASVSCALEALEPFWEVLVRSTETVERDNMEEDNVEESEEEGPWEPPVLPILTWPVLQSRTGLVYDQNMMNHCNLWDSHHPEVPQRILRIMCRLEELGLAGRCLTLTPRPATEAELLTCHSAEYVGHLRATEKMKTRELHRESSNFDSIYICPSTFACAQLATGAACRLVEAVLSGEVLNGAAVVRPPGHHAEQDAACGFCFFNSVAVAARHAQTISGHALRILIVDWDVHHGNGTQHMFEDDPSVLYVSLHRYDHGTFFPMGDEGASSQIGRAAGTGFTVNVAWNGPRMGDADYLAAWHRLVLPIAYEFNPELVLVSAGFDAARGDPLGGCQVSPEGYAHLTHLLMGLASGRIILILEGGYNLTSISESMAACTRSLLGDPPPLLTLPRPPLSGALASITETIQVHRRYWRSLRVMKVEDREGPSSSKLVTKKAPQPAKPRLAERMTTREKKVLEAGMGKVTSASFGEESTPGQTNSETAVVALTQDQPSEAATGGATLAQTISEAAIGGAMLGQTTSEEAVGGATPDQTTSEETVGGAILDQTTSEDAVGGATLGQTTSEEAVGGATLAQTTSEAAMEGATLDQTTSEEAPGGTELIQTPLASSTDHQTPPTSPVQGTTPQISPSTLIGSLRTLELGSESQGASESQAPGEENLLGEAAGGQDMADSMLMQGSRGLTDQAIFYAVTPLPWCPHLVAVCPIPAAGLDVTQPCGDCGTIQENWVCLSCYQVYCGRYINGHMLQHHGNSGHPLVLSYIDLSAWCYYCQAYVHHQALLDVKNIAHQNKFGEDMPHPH

Histone deacetylase 2 = Histone deacetylase 2 (Homo sapiens, UniProt Q92769)
[5] = target: Histone deacetylase 3/Nuclear receptor corepressor 2 (HDAC3/NCoR2) (Homo sapiens, UniProt O15379); experiment: Inhibition of full length human C-terminal His-tagged HDAC3/human N-terminal GST-agged NCOR2 using fluorogenic acetylated peptide as substrate incubated for 30 mins by fluorescence plate reader assay; format: protein-complex assay
[6] = time hrs <=72, read-out: pGI50 (converted)

Histone deacetylase 1, sequence (Q13547 whole entry): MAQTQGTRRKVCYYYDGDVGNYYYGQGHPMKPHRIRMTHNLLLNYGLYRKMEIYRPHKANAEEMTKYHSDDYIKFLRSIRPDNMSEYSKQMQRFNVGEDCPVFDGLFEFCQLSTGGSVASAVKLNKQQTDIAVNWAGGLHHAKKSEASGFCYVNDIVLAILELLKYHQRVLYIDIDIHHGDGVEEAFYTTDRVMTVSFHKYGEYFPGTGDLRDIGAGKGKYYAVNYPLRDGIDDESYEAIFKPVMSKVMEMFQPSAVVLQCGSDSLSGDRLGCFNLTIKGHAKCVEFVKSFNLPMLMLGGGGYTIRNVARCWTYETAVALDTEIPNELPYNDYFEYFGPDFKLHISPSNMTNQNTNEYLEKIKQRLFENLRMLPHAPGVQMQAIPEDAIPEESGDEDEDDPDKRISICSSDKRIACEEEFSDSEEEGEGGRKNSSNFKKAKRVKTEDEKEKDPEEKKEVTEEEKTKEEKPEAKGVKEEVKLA
Histone deacetylase 3/Nuclear receptor corepressor 2 (HDAC3/NCoR2), sequence (O15379 whole entry): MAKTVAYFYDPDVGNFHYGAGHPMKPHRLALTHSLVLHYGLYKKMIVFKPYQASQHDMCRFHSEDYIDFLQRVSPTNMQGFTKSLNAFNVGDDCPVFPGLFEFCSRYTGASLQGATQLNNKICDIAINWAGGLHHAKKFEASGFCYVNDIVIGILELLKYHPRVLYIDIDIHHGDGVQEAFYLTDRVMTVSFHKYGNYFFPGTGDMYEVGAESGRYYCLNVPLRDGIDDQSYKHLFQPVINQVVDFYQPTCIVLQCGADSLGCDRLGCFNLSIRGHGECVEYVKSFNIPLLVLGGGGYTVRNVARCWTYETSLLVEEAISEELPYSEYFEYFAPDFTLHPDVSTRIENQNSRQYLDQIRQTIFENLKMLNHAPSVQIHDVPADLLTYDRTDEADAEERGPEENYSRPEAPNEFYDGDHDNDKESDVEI
Histone deacetylase 3/Nuclear receptor corepressor 2 (HDAC3/NCoR2), sequence (Q9Y618 whole entry, further chain): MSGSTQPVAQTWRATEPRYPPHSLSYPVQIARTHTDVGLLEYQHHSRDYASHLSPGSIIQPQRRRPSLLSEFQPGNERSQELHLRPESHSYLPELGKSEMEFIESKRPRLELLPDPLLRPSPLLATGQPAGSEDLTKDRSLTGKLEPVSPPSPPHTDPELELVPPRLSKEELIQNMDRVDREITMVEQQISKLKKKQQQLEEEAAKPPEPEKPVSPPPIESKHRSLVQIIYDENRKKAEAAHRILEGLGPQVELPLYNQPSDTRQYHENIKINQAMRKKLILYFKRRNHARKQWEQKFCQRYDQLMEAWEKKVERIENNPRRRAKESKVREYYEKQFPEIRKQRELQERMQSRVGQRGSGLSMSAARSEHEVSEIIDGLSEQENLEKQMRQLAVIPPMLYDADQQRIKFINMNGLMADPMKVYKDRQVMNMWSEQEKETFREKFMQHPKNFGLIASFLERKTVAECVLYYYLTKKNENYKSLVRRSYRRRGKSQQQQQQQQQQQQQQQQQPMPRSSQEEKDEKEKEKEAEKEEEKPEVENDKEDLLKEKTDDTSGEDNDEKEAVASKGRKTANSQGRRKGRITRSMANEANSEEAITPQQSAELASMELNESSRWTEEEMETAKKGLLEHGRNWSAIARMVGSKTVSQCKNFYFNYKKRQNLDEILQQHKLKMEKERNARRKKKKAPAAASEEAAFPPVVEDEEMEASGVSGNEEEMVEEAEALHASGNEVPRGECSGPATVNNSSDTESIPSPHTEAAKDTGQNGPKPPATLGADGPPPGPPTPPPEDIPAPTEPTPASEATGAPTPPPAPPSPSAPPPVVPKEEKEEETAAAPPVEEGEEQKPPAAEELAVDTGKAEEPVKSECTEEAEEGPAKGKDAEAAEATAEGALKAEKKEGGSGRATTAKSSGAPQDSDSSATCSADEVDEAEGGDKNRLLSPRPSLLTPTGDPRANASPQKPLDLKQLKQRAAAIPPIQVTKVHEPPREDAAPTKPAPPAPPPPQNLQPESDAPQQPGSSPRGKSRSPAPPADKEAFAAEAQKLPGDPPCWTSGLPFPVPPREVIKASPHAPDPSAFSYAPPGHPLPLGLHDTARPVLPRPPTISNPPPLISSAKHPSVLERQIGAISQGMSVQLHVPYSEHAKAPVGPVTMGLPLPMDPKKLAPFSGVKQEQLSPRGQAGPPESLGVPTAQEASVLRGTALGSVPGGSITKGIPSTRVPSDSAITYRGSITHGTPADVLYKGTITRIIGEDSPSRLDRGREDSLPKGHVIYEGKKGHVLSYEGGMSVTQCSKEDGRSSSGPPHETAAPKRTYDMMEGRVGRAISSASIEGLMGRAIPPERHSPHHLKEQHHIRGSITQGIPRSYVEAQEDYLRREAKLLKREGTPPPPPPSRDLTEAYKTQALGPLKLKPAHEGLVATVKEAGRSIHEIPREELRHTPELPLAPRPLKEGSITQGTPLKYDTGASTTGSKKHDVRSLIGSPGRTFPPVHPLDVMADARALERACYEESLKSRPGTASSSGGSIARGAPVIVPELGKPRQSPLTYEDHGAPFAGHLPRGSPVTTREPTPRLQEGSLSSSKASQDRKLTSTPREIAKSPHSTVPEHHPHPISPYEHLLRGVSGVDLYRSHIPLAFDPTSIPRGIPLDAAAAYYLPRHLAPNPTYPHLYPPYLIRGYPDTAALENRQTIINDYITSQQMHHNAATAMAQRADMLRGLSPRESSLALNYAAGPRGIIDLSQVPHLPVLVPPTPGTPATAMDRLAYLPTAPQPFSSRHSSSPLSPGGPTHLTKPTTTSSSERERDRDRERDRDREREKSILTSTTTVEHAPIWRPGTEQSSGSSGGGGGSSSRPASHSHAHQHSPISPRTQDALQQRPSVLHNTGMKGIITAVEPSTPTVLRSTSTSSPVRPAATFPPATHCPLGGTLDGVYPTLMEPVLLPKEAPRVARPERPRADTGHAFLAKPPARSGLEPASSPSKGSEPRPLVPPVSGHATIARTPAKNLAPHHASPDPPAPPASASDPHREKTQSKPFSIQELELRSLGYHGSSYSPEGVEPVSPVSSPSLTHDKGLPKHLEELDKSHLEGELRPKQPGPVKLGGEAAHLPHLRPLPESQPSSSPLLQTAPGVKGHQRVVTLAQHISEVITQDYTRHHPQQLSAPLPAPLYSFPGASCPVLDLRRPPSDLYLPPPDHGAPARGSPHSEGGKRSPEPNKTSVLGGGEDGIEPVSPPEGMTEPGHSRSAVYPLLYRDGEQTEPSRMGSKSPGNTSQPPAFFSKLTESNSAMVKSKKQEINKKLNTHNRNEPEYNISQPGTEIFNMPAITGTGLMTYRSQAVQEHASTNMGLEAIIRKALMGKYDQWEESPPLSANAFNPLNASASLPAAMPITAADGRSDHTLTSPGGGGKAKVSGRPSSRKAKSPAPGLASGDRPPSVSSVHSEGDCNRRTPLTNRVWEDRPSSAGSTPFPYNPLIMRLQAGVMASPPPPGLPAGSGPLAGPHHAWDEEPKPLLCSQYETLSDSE
Histone deacetylase 2, sequence (Q92769 whole entry): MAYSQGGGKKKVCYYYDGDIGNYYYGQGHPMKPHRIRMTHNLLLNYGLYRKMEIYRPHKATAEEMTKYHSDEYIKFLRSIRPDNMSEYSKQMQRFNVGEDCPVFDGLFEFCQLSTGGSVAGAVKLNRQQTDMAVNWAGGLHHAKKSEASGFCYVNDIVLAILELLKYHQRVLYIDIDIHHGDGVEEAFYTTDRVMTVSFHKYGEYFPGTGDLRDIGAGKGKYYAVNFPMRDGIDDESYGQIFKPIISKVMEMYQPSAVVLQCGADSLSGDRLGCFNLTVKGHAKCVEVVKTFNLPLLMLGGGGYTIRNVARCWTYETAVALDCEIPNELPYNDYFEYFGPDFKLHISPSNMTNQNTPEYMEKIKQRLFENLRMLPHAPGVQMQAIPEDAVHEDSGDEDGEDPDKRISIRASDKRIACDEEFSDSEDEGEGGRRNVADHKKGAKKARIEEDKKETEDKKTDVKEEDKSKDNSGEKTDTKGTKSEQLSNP

Structure (SMILES) | Papp at 18 h [1] | IC50 (Histone deacetylase 1) | GI50 (MM1.S; time hrs <=72, read-out: GI50) | GI50 (MM1.S; [6]) | LC50 (THLE-2) | pLC50 (THLE-2) | IC50 [2] | IC50 [3] | IC50 [4] | IC50 (Histone deacetylase 2) | IC50 [5]
COc1cc2nc(-c3ccc(C)o3)cc(NCC3CCN(C4CC(C(=O)NO)C4)CC3)c2cc1OC (centres undefined) | 0.068 ×10⁻⁶ cm/s | 453 nM | 1980 nM | 2000 nM | 10.41 µM | 4.98 | 540 nM | > 10000 nM | 3180 nM | – | –
COc1cc2nc(C3CCCCC3)cc(NCC3CCN(c4ncc(C(=O)NO)cn4)CC3)c2cc1OC | 0.21 ×10⁻⁶ cm/s | 2 nM | 195 nM | 195 nM | 2.298 µM | 5.64 | > 10000 nM | > 10000 nM | 111 nM | – | –
COc1cc2c(NC3CCN(c4ncc(C(=O)NO)cn4)CC3)cc(C)nc2cc1OCCCN1CCCC1 | 0.075 ×10⁻⁶ cm/s | 17 nM | > 10000 nM | > 10000 nM | 33.25 µM | 4.48 | 2040 nM | 34 nM | 118 nM | – | –
COc1cc2c(NCC3CCC(C(=O)NO)CC3)cc(-c3ccc(C)o3)nc2cc1OCCCN1CCCC1 (centres undefined) | – | 22 nM | > 10000 nM | > 10000 nM | 26.1 µM | 4.58 | 531 nM | 55 nM | 34 nM | 159 nM | 109 nM
COc1cc2c(NCc3ccc(-c4ccc(C(=O)NO)cc4)cc3)cc(-c3ccc(C)o3)nc2cc1OCCCN1CCCC1 | 0.11 ×10⁻⁶ cm/s | 45 nM | 1810 nM | 1820 nM | 13.5 µM | 4.87 | 2570 nM | 2240 nM | 127 nM | – | –
COc1cc2c(NCC3CCN(C)CC3)cc(-c3ccc(C)o3)nc2cc1OCCCN1CCCC1 | – | > 10000 nM | 3840 nM | 3800 nM | 1.3 µM | 5.89 | – | – | > 10000 nM | > 10000 nM | > 10000 nM
COc1cc2nc(-c3ccc(C)o3)nc(NCC3CCN(c4ncc(C(=O)NO)cn4)CC3)c2cc1OC | – | 7 nM | – | – | – | – | > 10000 nM | > 10000 nM | 506 nM | 38 nM | 21 nM
COc1cc2nc(-c3ccc(C)o3)cc(NCC3CCN(Cc4ccc(C(=O)NO)cc4)CC3)c2cc1OC | 0.556 ×10⁻⁶ cm/s | 330 nM | 217 nM | 219 nM | 0.204 µM | 6.69 | 267 nM | > 10000 nM | 84 nM | – | –
COc1cc2c(NC3CCN(c4ccc(C(=O)NO)cc4)CC3)cc(-c3ccc(C)o3)nc2cc1OCCCN1CCCC1 | 0.014 ×10⁻⁶ cm/s | 415 nM | > 10000 nM | > 10000 nM | 6.656 µM | 5.18 | 691 nM | 25 nM | 133 nM | – | –
COc1cc2c(NC3CCN(C)CC3)cc(-c3ccc(C)o3)nc2cc1OCCCN1CCCC1 | – | > 10000 nM | 1040 nM | 1070 nM | 1.78 µM | 5.75 | – | – | > 10000 nM | > 10000 nM | > 10000 nM
COc1cc2nc(-c3ccc(C)o3)cc(NCC3CCN(Cc4ccc(C(=O)NO)s4)CC3)c2cc1OC | 0.401 ×10⁻⁶ cm/s | 303 nM | 1940 nM | 1950 nM | 2.227 µM | 5.65 | 323 nM | > 10000 nM | 66 nM | – | –
COc1cc2c(NCC3CCN(c4ncc(C(=O)NO)cn4)CC3)cc(-c3ccc(C)o3)nc2cc1OCC1CCNCC1 | 0.025 ×10⁻⁶ cm/s | 6 nM | > 10000 nM | > 10000 nM | 19.7 µM | 4.71 | 1140 nM | 2070 nM | 351 nM | – | –
